Measured values as given in ChEMBL document CHEMBL1122866, “3-Phenyl-1-indanamines. Potential antidepressant activity and potent inhibition of dopamine, norepinephrine, and serotonin uptake” (J Med Chem, 1985).
“And” between values parts separate entries of the source, which are not always exact repeats. Identical values can stand only once.

What was measured:
Format in all cases: functional
Mus musculus [1] = organism: Mus musculus; experiment: Antagonistic activity against 5-HTP induced potentiation in mice
Procedure, shortened: (§1)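 Mice dosed intraperitoneally; the result is reported as the ED50 in μmol/kg with a range in parentheses. Test compounds are racemates of >95% isomeric purity by TLC.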

Mus musculus [2] = organism: Mus musculus; experiment: Antagonistic activity against tetrabenazine-induced ptosis in mice.; procedure, shortened: as §1
[3] = target: Sodium-dependent dopamine transporter (Rattus norvegicus, UniProt P23977); experiment: Inhibition of dopamine uptake in rat synaptosomal fraction
[4] = target: Norepinephrine transporter (Rattus norvegicus, UniProt Q9WTR4); experiment: Inhibition of noradrenaline uptake in rat synaptosomal fraction
Procedure, shortened: (§2)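 Synaptosomal uptake of DA, NE or 5-HT measured. The IC50 is in nM and is the mean of at least two determinations, each using five test concentrations in triplicate.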

[5] = target: Sodium-dependent serotonin transporter (Rattus norvegicus, UniProt P31652); experiment: Inhibition of 5-HT uptake in rat synaptosomal fraction; procedure, shortened: as §2
Sodium-dependent serotonin transporter, sequence (P31652 whole entry): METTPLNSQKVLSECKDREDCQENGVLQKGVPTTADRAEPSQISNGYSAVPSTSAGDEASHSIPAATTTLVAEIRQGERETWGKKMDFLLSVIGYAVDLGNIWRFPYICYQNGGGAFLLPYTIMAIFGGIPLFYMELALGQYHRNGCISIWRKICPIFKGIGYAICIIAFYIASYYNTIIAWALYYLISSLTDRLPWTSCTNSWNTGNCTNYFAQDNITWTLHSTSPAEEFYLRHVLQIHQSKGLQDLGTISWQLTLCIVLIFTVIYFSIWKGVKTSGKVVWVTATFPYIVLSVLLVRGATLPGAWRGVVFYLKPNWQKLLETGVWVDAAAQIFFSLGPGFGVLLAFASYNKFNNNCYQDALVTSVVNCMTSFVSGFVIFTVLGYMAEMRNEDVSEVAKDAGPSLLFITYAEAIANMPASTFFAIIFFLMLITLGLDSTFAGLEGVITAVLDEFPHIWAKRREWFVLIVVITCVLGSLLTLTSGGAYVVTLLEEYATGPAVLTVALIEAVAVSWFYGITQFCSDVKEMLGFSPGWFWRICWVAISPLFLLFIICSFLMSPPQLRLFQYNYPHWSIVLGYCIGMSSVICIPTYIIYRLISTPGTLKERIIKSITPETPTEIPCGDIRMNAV

Sodium-dependent dopamine transporter, sequence (P23977 whole entry): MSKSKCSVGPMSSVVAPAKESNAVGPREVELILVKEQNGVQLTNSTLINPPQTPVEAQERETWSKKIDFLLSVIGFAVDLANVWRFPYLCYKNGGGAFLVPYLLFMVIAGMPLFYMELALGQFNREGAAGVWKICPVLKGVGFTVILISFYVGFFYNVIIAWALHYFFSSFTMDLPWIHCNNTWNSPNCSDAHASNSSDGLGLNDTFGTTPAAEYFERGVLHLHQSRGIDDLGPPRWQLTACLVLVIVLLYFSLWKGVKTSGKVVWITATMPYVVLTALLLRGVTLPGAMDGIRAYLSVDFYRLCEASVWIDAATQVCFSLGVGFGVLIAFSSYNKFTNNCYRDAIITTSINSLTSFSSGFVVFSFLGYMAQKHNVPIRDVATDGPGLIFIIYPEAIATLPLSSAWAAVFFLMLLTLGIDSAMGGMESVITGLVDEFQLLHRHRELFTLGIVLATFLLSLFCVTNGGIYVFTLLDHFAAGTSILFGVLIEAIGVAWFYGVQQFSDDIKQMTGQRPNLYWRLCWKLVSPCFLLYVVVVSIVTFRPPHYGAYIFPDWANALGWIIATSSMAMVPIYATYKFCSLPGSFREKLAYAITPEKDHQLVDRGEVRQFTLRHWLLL
Norepinephrine transporter, sequence (Q9WTR4 whole entry): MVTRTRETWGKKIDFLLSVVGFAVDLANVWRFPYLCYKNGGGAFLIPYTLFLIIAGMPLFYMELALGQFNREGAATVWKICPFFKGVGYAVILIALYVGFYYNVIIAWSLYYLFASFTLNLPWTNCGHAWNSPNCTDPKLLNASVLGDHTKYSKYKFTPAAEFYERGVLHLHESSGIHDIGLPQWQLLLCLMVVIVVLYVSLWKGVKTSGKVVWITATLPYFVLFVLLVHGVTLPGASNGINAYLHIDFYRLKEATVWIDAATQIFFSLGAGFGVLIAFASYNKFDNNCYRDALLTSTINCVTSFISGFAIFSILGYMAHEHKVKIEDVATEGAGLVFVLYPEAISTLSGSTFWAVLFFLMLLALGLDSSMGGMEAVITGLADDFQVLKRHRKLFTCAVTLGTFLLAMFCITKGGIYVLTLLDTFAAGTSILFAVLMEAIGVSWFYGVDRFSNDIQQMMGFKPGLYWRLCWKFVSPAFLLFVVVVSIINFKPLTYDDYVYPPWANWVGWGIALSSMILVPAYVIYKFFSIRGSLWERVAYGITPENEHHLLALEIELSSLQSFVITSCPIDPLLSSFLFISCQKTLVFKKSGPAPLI

Row | SMILES | ED50 (Mus musculus [1]) | also measured
1 | Clc1ccc(C2CC(NCCc3ccccc3)c3ccccc32)cc1Cl (stereo unspecified) [listing 1 of 2 here] | > 85 µmol/kg and 142 µmol/kg | 
2 | CN(C)C1CC(c2ccc(F)cc2)c2ccc(C(F)(F)F)cc21 (stereo in doubt; 82) | 101 µmol/kg | 
3 | Clc1ccc(C2CC(NCc3ccccc3)c3ccccc32)cc1Cl (stereo in doubt; 93) | 47 µmol/kg | 
4 | CN1CCN(C2CC(c3ccc(Cl)c(Cl)c3)c3ccccc32)CC1 (single isomer, unassigned; (+)-101) [listing 1 of 2 here] |  | ED50 (Mus musculus [2]): >91 µmol/kg; IC50 [3]: 340 nM
5 | CNC1CC(c2ccc(Cl)cc2)c2ccccc21 (stereo unspecified) | 34 µmol/kg and 22 µmol/kg | 
6 | CCN(CC)C1CC(c2ccc(Cl)c(Cl)c2)c2ccccc21 (stereo in doubt; 86) | 204 µmol/kg | 
7 | CCCNC1CC(c2ccc(Cl)c(Cl)c2)c2ccccc21 (stereo in doubt; 87) | 87 µmol/kg | 
8 | CNC1CC(c2ccc(F)cc2)c2ccccc21 (stereo in doubt; 60) | 72 µmol/kg | 
9 | CN(C)C1CC(c2ccc(Cl)c(Cl)c2)c2ccccc21.Cl (stereo unspecified) |  | IC50 [4]: 2.4 nM
10 | CCNC1CC(c2ccc(Cl)c(Cl)c2)c2ccccc21 (stereo in doubt; 84) | 26 µmol/kg | 
11 | CNC1CC(c2ccc(F)c(Cl)c2)c2ccccc21 (stereo in doubt; 70) | 30 µmol/kg | 
12 | CN(C)C1CC(c2ccc(F)cc2)c2ccc(F)cc21 (stereo unspecified) [listing 1 of 2 here] |  | ED50 (Mus musculus [2]): >147 µmol/kg; IC50 [4]: 90 nM
13 | CNC1CC(c2ccc(F)c(Cl)c2)c2ccccc21 (stereo in doubt; 43) | 47 µmol/kg | 
14 | CCNC1CC(c2ccc(Cl)c(Cl)c2)c2ccccc21 (stereo in doubt; 83) | 26 µmol/kg | 
15 | CN(C)C1CC(c2cccc(Cl)c2)c2ccccc21 (stereo in doubt; 40) | 43 µmol/kg | 
16 | CN(C)C1CC(c2ccc(F)cc2)c2ccc(C(F)(F)F)cc21 (stereo in doubt; 57) | 123 µmol/kg | 
17 | CN1CCN(C2CC(c3ccc(Cl)c(Cl)c3)c3ccccc32)CC1 (single isomer, unassigned; (+)-101) [listing 2 of 2 here] | > 91 µmol/kg | 
18 | Clc1ccc(C2CC(NCc3ccccc3)c3ccccc32)cc1Cl (stereo in doubt; 94) | 207 µmol/kg | 
19 | CN(C)C1CC(c2ccc(F)c(Cl)c2)c2ccccc21.Cl (stereo in doubt; 71) |  | ED50 (Mus musculus [2]): 13 µmol/kg
20 | CNC1CC(c2cccc(Cl)c2)c2ccccc21 (stereo in doubt; 39) | 92 µmol/kg | 
21 | CN(C)C1CC(c2ccc(Cl)c(Cl)c2)c2ccc(F)cc21 (stereo in doubt; 51) | 20 µmol/kg | 
22 | Clc1ccc(C2CC(N3CCCC3)c3ccccc32)cc1Cl (stereo in doubt; 98) | 161 µmol/kg | 
23 | CN1CCN(C2CC(c3ccc(Cl)c(Cl)c3)c3ccccc32)CC1 (single isomer, unassigned; (+)-102) [listing 1 of 2 here] | > 89 µmol/kg | 
24 | CNC1CC(c2ccc(Cl)c(Cl)c2)c2ccc(F)cc21 (stereo in doubt; 50) | 27 µmol/kg | 
25 | CCCN(CCC)C1CC(c2ccc(Cl)c(Cl)c2)c2ccccc21 (stereo in doubt; 90) | > 100 µmol/kg | 
26 | CNC1CC(c2ccc(F)cc2)c2ccccc21 (stereo in doubt; 32) | > 144 µmol/kg | 

Row | SMILES | ED50 (Mus musculus [1]) | also measured
27 | CCCNC1CC(c2ccc(Cl)c(Cl)c2)c2ccccc21 (stereo in doubt; 88) [listing 1 of 2 here] | > 112 µmol/kg | 
28 | CN(C)C1CC(c2ccc(F)c(Cl)c2)c2ccccc21 (stereo in doubt; 44) | 37 µmol/kg | 
29 | Clc1ccc(C2CC(N3CCCCC3)c3ccccc32)cc1Cl (stereo in doubt; 100) | > 209 µmol/kg | 
30 | CN(C)C1CC(c2ccc(Br)cc2)c2ccccc21 (stereo in doubt; 65) | 12 µmol/kg | 
31 | CN(C)C1CC(c2ccc(F)cc2)c2ccc(F)cc21 (stereo unspecified) [listing 2 of 2 here] | > 29 µmol/kg and 21 µmol/kg | 
32 | CN(C)C1CC(c2ccc(Cl)c(Cl)c2)c2ccc(F)cc21 (stereo in doubt; 77) | 29 µmol/kg | 
33 | Clc1ccc(C2CC(N3CCCC3)c3ccccc32)cc1Cl (stereo in doubt; 97) [listing 1 of 2 here] |  | ED50 (Mus musculus [2]; Mus musculus, read-out: ED50): > 108 µmol/kg; IC50 [3]: 320 nM
34 | CNC1CC(c2ccc(F)c(F)c2)c2ccccc21 (stereo in doubt; 41) | 22 µmol/kg | 
35 | CN(C)C1CC(c2ccc(Br)cc2)c2ccccc21 (stereo in doubt; 37) | 8.4 µmol/kg | 
36 | CNC1CC(c2ccc(Br)cc2)c2ccccc21 (stereo in doubt; 64) | 6.6 µmol/kg | 
37 | Clc1ccc(C2CC(N3CCCCC3)c3ccccc32)cc1Cl (stereo in doubt; 99) [listing 1 of 2 here] |  | IC50 [3]: 720 nM
38 | CN1CCN(C2CC(c3ccc(Cl)c(Cl)c3)c3ccccc32)CC1 (stereo in doubt; (-)-102) | > 89 µmol/kg | 
39 | CN(C)C1CC(c2ccccc2)c2ccccc21.Cl (stereo in doubt; 59) |  | ED50 (Mus musculus [2]): >143 µmol/kg; IC50 [4]: 41 nM
40 | CN(C)C1CC(c2ccc(F)c(Cl)c2)c2ccccc21 (stereo in doubt; 71) | 51 µmol/kg | 
41 | CN(C)C1CC(c2ccc(F)cc2)c2ccccc21 (stereo in doubt; 61) | 25 µmol/kg | 
42 | CN1CCN(C2CC(c3ccc(Cl)c(Cl)c3)c3ccccc32)CC1 (single isomer, unassigned; (-)) | > 92 µmol/kg | 
43 | CCN(CC)C1CC(c2ccc(Cl)c(Cl)c2)c2ccccc21.Cl (stereo in doubt; 86) |  | ED50 (Mus musculus [2]): >108 µmol/kg; IC50 [4]: 13 nM
44 | CN(C)C1CC(c2ccc(Cl)cc2)c2ccccc21 (stereo in doubt; 63) | 14 µmol/kg | 
45 | CN(C)C1CC(c2cccc(Cl)c2)c2ccccc21 (stereo in doubt; 67) | 78 µmol/kg | 
46 | CN(C)C1CC(c2ccccc2)c2ccccc21 (stereo in doubt; 31) | > 35 µmol/kg | 
47 | CN(C)C1CC(c2ccc(F)cc2)c2ccccc21 (stereo in doubt; 33) | 45 µmol/kg | 
48 | CN1Cc2c(N)cccc2C(c2ccccc2)C1 (stereo unspecified) | > 56 µmol/kg | 
49 | CN(C)C1CC(c2ccc(F)c(F)c2)c2ccccc21 (stereo unspecified) | 73 µmol/kg and 42 µmol/kg | 
50 | CNC1CC(c2ccc(F)c(Cl)c2)c2ccccc21.Cl (stereo in doubt; 70) |  | ED50 (Mus musculus [2]): 32 µmol/kg
51 | Clc1ccc(C2CC(N3CCCC3)c3ccccc32)cc1Cl (stereo in doubt; 97) [listing 2 of 2 here] | > 108 µmol/kg | 
52 | CN(C)C1CC(c2ccc(Cl)cc2Cl)c2ccccc21 (stereo in doubt; 49) | 19 µmol/kg | 

Row | SMILES | ED50 (Mus musculus [1]) | also measured
53 | CN(C)C1CC(c2ccc(F)c(Cl)c2)c2ccccc21.Cl (stereo in doubt; 44) |  | ED50 (Mus musculus [2]): 4.5 µmol/kg
54 | CNC1CC(c2ccc(Cl)c(Cl)c2)c2ccc(O)cc21 (stereo in doubt; 54) | > 128 µmol/kg | 
55 | CCN(CC)C1CC(c2ccc(Cl)c(Cl)c2)c2ccccc21 (stereo in doubt; 85) | 19 µmol/kg | 
56 | CCNC1CC(c2ccc(Cl)c(Cl)c2)c2ccccc21.Cl (stereo in doubt; 84) |  | IC50 [4]: 49 nM; IC50 [5]: 1.6 nM
57 | CN(C)C1CC(c2ccc(Cl)cc2)c2ccccc21 (stereo in doubt; 35) | 48 µmol/kg | 
58 | Clc1ccc(C2CC(N3CCCCC3)c3ccccc32)cc1Cl (stereo in doubt; 99) [listing 2 of 2 here] | > 209 µmol/kg | 
59 | CCCN(CCC)C1CC(c2ccc(Cl)c(Cl)c2)c2ccccc21 (stereo in doubt; 89) | > 100 µmol/kg | 
60 | CN(C)C1CC(c2ccccc2)c2ccccc21 (stereo in doubt; 59) | > 36 µmol/kg | 
61 | CNC1CC(c2ccc(Br)cc2)c2ccccc21 (stereo in doubt; 36) | 8.8 µmol/kg | 
62 | CN1CCN(C2CC(c3ccc(Cl)c(Cl)c3)c3ccccc32)CC1 (stereo in doubt; 102) | > 89 µmol/kg | 
63 | CN(C)C1CC(c2ccc(Cl)c(Cl)c2)c2ccccc21 (stereo unspecified) | 5 µmol/kg and 10 µmol/kg | 
64 | CNC1CC(c2ccc(Cl)cc2Cl)c2ccccc21 (stereo in doubt; 48) | 67 µmol/kg | 
65 | CN(C)C1CC(c2ccc(Cl)cc2Cl)c2ccccc21 (stereo in doubt; 75) [listing 1 of 2 here] |  | ED50 (Mus musculus [2]; Mus musculus, read-out: ED50): 23 µmol/kg; IC50 [4]: 34 nM
66 | Clc1ccc(C2CC(NCCc3ccccc3)c3ccccc32)cc1Cl (stereo unspecified) [listing 2 of 2 here] |  | ED50 (Mus musculus [2]): >85 µmol/kg
67 | CNC1CC(c2cccc(Cl)c2)c2ccccc21 (stereo in doubt; 66) | 124 µmol/kg | 
68 | Cl.Clc1ccc(C2CC(NCCc3ccccc3)c3ccccc32)cc1Cl (stereo unspecified) |  | ED50 (Mus musculus [2]): 33 µmol/kg
69 | CN(C)C1CC(c2ccc(Cl)cc2Cl)c2ccccc21 (stereo in doubt; 75) [listing 2 of 2 here] | 19 µmol/kg | 
70 | CNC1CC(c2ccc(Cl)c(Cl)c2)c2ccc(F)cc21 (stereo in doubt; 76) | 15 µmol/kg | 
71 | CNC1CC(c2ccc(F)c(F)c2)c2ccccc21 (stereo in doubt; 68) | 63 µmol/kg | 
72 | CNC1CC(c2ccc(F)c(Cl)c2)c2ccccc21.Cl (stereo in doubt; 43) |  | ED50 (Mus musculus [2]): 12 µmol/kg
73 | CN(C)C1CC(c2ccc(F)cc2)c2ccc(C(F)(F)F)cc21.Cl (stereo in doubt; 82) |  | ED50 (Mus musculus [2]): >111 µmol/kg; IC50 [4]: 350 nM
74 | CCCNC1CC(c2ccc(Cl)c(Cl)c2)c2ccccc21 (stereo in doubt; 88) [listing 2 of 2 here] |  | ED50 (Mus musculus [2]; Mus musculus, read-out: ED50): > 112 µmol/kg
75 | CN1CCN(C2CC(c3ccc(Cl)c(Cl)c3)c3ccccc32)CC1 (single isomer, unassigned; (+)-102) [listing 2 of 2 here] |  | IC50 [3]: 1700 nM
76 | CCCN(CCC)C1CC(c2ccc(Cl)c(Cl)c2)c2ccccc21.Cl (stereo in doubt; 90) |  | ED50 (Mus musculus [2]): >100 µmol/kg; IC50 [3]: 180 nM
77 | CNC1CC(c2ccc(Cl)cc2Cl)c2ccccc21 (stereo in doubt; 74) | 71 µmol/kg | 
